hERG protect: hERG (human) protection from proarrhythmic block; Q12809; CHO-hERG, FluxOR thallium flux, dofetilide IC70 present; activation (rescue from dofetilide block), less the hit threshold, % at 10 µM; actives 0.51% (n = 310,000); AID 1511;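 active = activation above the mean of controls blocked by dofetilide plus 5 SD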;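 also: thallium influx through hERG after potassium depolarization seen as dye fluorescence rise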
KCNQ1 pot: human KCNQ1 channel potentiation or activation; P51787; CHO-K1 KCNQ1, thallium flux FluxOR fluorescence; stronger effect = higher value; B-score at 10 µM; actives 0.35% (n = 310,000); AID 2648;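 active = fluorescence ratio B-score, a plate-corrected score, at least three library SD, with initial intensity B-score within 5 SD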
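Assay system: CHO-K1 cells stably expressing KCNQ1. Medium: assay buffer for compound exposure, DMSO matched across wells. Timing: 37 °C overnight plating, 90-min dark dye load, 20-min compound pretreatment. Signal: kinetic FluxOR fluorescence, 10 s baseline plus 110 s post-stimulus.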
KCNK3 inh: human KCNK3 channel inhibition, primary screen; O14649; actives 0.84% (n = 340,000); B-score at 10 µM; CHO-KCNK3 thallium flux, FluxOR fluorescence; stronger effect = lower value; AID 602410;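 active = B-score under library mean minus 4 SD, starting fluorescence ratio at most library mean plus 5 SD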;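 also: more negative B-score means stronger inhibition of thallium flux through KCNK3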
KCNQ1 inh: human KCNQ1 channel inhibition; actives 1.3% (n = 310,000); CHO-K1 KCNQ1, FluxOR thallium flux fluorescence; stronger effect = higher value; AID 2642; P51787; B-score at 10 µM;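 active = compounds whose thallium flux B-score, printed positive for inhibition, exceeds three library SD while starting fluorescence stays within three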;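 also: channel opened by potassium depolarization with thallium stimulus after 20 min compound exposure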
KCNK9 inh: human KCNK9 channel inhibition. Q9NPC2. HEK293 KCNK9, FluxOR thallium flux fluorescence; stronger effect = lower value. B-score at 10 µM. actives 1.2% (n = 310,000);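 active = ratio B-score over 3 SD below the library mean, with starting fluorescence within 5 SD of its mean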;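 also: negative B-score means less thallium flux so channel inhibition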
Target sequence (Q9NPC2 whole entry, looked up): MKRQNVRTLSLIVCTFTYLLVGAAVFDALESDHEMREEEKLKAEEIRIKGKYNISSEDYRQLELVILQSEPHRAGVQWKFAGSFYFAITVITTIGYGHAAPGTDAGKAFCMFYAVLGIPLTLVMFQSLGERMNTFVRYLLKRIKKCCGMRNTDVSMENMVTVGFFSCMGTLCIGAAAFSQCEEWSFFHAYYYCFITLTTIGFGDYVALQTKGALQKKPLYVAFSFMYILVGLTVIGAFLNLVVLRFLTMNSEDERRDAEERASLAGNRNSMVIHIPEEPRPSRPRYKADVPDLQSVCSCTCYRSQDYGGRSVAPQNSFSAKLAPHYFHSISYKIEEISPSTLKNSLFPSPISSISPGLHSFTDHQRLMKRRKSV
Active calls of the source: *. This is a sample that favours compounds with a hit; in the whole collection about 3.1% have one here.

Results for Cc1ccc(C(=O)CC(=O)c2cc(Cl)ccc2O)cc1 ?
hERG protect: -1; KCNQ1 pot: 30*; KCNK3 inh: inactive; KCNQ1 inh: inactive; KCNK9 inh: inactive

Results for CC(C)C(C)(C#N)NC(=O)COC(=O)C1CCN(S(=O)(=O)c2ccc3c(c2)OCCO3)CC1 (stereo not drawn) ?
KCNK3 inh: inactive

What do the screens show for `COc1ccc(C(=O)COC(=O)c2ccccc2NS(=O)(=O)c2ccc(O)c([N+](=O)[O-])c2)cc1`?
hERG protect: -17; KCNQ1 pot: inactive; KCNK3 inh: inactive; KCNQ1 inh: 9*; KCNK9 inh: inactive

What do the screens show for `O=C1C(Cl)=C(N2CCCCC2)C(=O)C(Cl)=C1c1cnc(N2CCCCC2)s1`?
hERG protect: -3; KCNQ1 pot: inactive; KCNK3 inh: inactive; KCNQ1 inh: 7*; KCNK9 inh: inactive

What do the screens show for `Cc1cc[n+](CC(=O)Nc2cc(C(F)(F)F)ccc2Cl)cc1`?
hERG protect: 4.9*; KCNQ1 pot: inactive; KCNK3 inh: inactive; KCNQ1 inh: inactive; KCNK9 inh: inactive

How did O=C1C=C(c2ccc(F)c(Cl)c2)C[C@@H](c2ccc(F)cc2)C1 do in these assays?
KCNK3 inh: inactive

How did Cc1ccc(CCNC(=O)C(C)n2nc(C)c3c(C)n(-c4ccccc4)nc3c2=O)cc1 (stereo not drawn) do in these assays?
hERG protect: -7; KCNQ1 pot: inactive; KCNK3 inh: inactive; KCNQ1 inh: inactive; KCNK9 inh: inactive

What do the screens show for `CCOC(=O)/C(C#N)=C/c1ccc(SC)cc1`?
hERG protect: 42*; KCNQ1 pot: inactive; KCNK3 inh: inactive; KCNQ1 inh: inactive; KCNK9 inh: inactive

What do the screens show for `O=C(COC(=O)c1cc[n+]([O-])cc1)NCc1ccccc1Cl`?
hERG protect: -11; KCNQ1 pot: inactive; KCNK3 inh: inactive; KCNQ1 inh: inactive; KCNK9 inh: inactive

Results for COc1cc(C(=O)NCC(c2ccc(F)cc2)N2CCOCC2)ccc1OCc1ccccc1Cl (stereo not drawn) ?
hERG protect: -14; KCNQ1 pot: inactive; KCNK3 inh: inactive; KCNQ1 inh: 10*; KCNK9 inh: inactive

Results for CC(C)Oc1ccccc1/C=N/n1nnnc1N ?
hERG protect: -7; KCNQ1 pot: inactive; KCNK3 inh: inactive; KCNQ1 inh: inactive; KCNK9 inh: inactive

How did COc1ccc2ccccc2c1-c1sc(Nc2ccccc2)n[n+]1-c1ccc(F)cc1 do in these assays?
hERG protect: -27; KCNQ1 pot: inactive; KCNK3 inh: inactive; KCNQ1 inh: 7*; KCNK9 inh: -7.4*

Results for N#Cc1ccc(OCC(=O)N2CCN(c3ccc(C(F)(F)F)cn3)CC2)cc1 ?
KCNK3 inh: inactive

Results for Cc1cccc(NC(=S)NNC(=O)c2cccc([N+](=O)[O-])c2)c1 ?
hERG protect: -18; KCNQ1 pot: inactive; KCNK3 inh: inactive; KCNQ1 inh: 7*; KCNK9 inh: inactive

What do the screens show for `Cc1ccsc1C(=O)OCC(=O)NCc1ccc(Cl)cc1`?
KCNK3 inh: inactive

Results for O=C(NCCc1csc(-c2cccnc2)n1)c1ccc(Br)o1 ?
hERG protect: -12; KCNQ1 pot: inactive; KCNK3 inh: inactive; KCNQ1 inh: inactive; KCNK9 inh: inactive

Results for COc1cc(NC(=O)c2ccc(S(=O)(=O)N(C)c3ccccc3OC)cc2)cc(OC)c1 ?
KCNK3 inh: inactive

How did CCC(=O)NC(=S)NNC(=O)c1ccc(OC)cc1 do in these assays?
hERG protect: -7; KCNQ1 pot: inactive; KCNK3 inh: inactive; KCNQ1 inh: inactive; KCNK9 inh: -7.2*

How did CCN(CC)c1ccc2cc(-c3nc4ccccc4n3C)c(=O)oc2c1 do in these assays?
hERG protect: -10; KCNQ1 pot: inactive; KCNK3 inh: inactive; KCNQ1 inh: inactive; KCNK9 inh: inactive

How did O=C(COc1ccc(C(=O)c2ccccc2)cc1)Nc1cccnc1 do in these assays?
hERG protect: 16*; KCNQ1 pot: inactive; KCNK3 inh: inactive; KCNQ1 inh: inactive; KCNK9 inh: inactive

How did CCC(CO)Oc1cc(NC(=O)c2ccccc2Cl)c2ncn(C(C)C)c2c1 (stereo not drawn) do in these assays?
KCNK3 inh: inactive

What do the screens show for `Cc1csc(N/N=C/c2ccc([N+](=O)[O-])cc2)n1`?
hERG protect: 1; KCNQ1 pot: 9*; KCNK3 inh: inactive; KCNQ1 inh: inactive; KCNK9 inh: inactive

What do the screens show for `CC(=O)c1cccc(NC(=O)CSc2n[nH]c(=O)n2C2CC2)c1`?
KCNK3 inh: inactive

How did C/C(=N\NC(=O)C1(C)CC1(Br)Br)c1cccc(NC(=O)C2CCC2)c1 (stereo not drawn) do in these assays?
hERG protect: -11; KCNQ1 pot: inactive; KCNK3 inh: inactive; KCNQ1 inh: inactive; KCNK9 inh: -7.4*

How did COc1ccc(-c2oc3cccnc3c2C#CCO)cc1 do in these assays?
hERG protect: -6; KCNQ1 pot: inactive; KCNK3 inh: inactive; KCNQ1 inh: inactive; KCNK9 inh: inactive

What do the screens show for `O=C(Nc1nc(=O)c2ccccc2s1)c1ccc(F)cc1`?
hERG protect: -3; KCNQ1 pot: 23*; KCNK3 inh: inactive; KCNQ1 inh: inactive; KCNK9 inh: inactive

How did C1=C[C@H]2CC[C@@H]1N(c1ccccc1)O2 do in these assays?
KCNK3 inh: inactive

How did Cc1ccc(-c2[nH]nc3c2C(c2cccnc2)C(C#N)=C(N)O3)cc1 (stereo not drawn) do in these assays?
hERG protect: 5.0*; KCNQ1 pot: inactive; KCNK3 inh: inactive; KCNQ1 inh: inactive; KCNK9 inh: inactive

How did CCCN(CC(=O)Nc1ccccc1C)C(=O)CCN1C(=O)c2cccc([N+](=O)[O-])c2C1=O do in these assays?
hERG protect: -6; KCNQ1 pot: inactive; KCNK3 inh: inactive; KCNQ1 inh: inactive; KCNK9 inh: inactive

How did CC1(C)CC(N2CCN(CCO)CC2)=CC(=S)N1 do in these assays?
hERG protect: -6; KCNQ1 pot: 10*; KCNK3 inh: inactive; KCNQ1 inh: inactive; KCNK9 inh: inactive

Results for Fc1ccc2nc(Nc3nc4c(F)cccc4s3)sc2c1 ?
hERG protect: 0; KCNQ1 pot: 46*; KCNK3 inh: inactive; KCNQ1 inh: inactive; KCNK9 inh: inactive

Results for COc1ccc(-n2c(SC(C)C(=O)Nc3ncc(Cl)cc3Cl)nc3ccccc32)cc1 (stereo not drawn) ?
hERG protect: -14; KCNQ1 pot: inactive; KCNK3 inh: inactive; KCNQ1 inh: inactive; KCNK9 inh: -16*

Results for CCC(C(=O)NCCc1ccc(OC)cc1OC)n1nc(C)n2c(cc3occc32)c1=O (stereo not drawn) ?
hERG protect: -8; KCNQ1 pot: inactive; KCNK3 inh: inactive; KCNQ1 inh: inactive; KCNK9 inh: inactive
